This is an account of results in ChEMBL document CHEMBL1143884, “Pyrimidine-based inhibitors of CaMKIIdelta” (Bioorg Med Chem Lett, 2008).

Assay [1] deals with T1, Calcium/calmodulin-dependent protein kinase type II subunit delta (Homo sapiens, UniProt Q13557). Nature of the assay: Inhibition of cloned CaMK2delta. In short, it runs like this: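 Radiometric filter-binding assay. Recombinant CaMKIIδ in 50 mM PIPES pH 7, 0.2 mg/ml BSA, 1 mM DTT, preincubated with inhibitor. Reaction started with buffer containing MgCl2, ATP, CaCl2, calmodulin, [His5]Autocamtide-2 substrate and [γ-33P]ATP, run 3 min at RT. Stopped on P81 phosphocellulose filter, washed with 1% phosphoric acid, counted by scintillation.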
T1 sequence (Q13557 whole entry): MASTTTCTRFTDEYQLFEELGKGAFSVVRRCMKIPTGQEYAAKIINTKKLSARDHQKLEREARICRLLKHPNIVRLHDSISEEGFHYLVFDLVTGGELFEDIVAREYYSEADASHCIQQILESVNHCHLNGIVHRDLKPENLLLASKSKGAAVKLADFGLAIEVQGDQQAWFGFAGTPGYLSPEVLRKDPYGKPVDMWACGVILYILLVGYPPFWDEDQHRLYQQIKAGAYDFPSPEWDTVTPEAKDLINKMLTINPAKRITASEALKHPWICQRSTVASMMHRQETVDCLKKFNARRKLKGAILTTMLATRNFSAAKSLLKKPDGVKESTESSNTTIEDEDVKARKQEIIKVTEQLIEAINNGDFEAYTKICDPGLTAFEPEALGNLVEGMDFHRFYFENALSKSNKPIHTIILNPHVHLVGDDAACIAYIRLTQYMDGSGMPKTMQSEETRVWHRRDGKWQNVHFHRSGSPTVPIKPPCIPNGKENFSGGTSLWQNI

Assay [2] deals with T1, Calcium/calmodulin-dependent protein kinase type II subunit delta. Kind of assay: Inhibition of CaMK2delta-mediated vimentin phosphorylation in human HL2 cells at 5 uM after 1 hr by ELISA. Format: cell-based. (In general: ELISA stands for enzyme-linked immunosorbent assay.)
Assay [3] shares this target. Nature of the assay: Inhibition of CaMK2delta-mediated vimentin phosphorylation in human HL2 cells after 1 hr by ELISA. It is filed as cell-based. In a few lines: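 HL-2 cells preincubated 1 h at 37 °C with inhibitor at increasing concentrations, then CaMKII activated with ionomycin for 15 min at 37 °C. Cells lysed in ice-cold lysis buffer and frozen at −80 °C before read-out.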

With `C[C@H](Nc1cc(Nc2nccc(-c3cccc(C(=O)O)c3)n2)ccn1)c1ccccc1`, the IC50 (commonly the concentration needed to halve the response being measured) in assay [1] is 13 µM.

In the case of `O=C(O)c1ccc(-c2ccnc(Nc3ccccc3)n2)cc1`, the IC50 in assay [1] amounted to 0.064 µM. Moreover, the inhibition (usually the relative decrease from the control value, in per cent) in assay [2] came out at 0%.

With `NCCNc1cccc(-c2ccnc(Nc3cccc(Cl)c3)n2)c1`, the half-inhibitory concentration (IC50) in assay [1] worked out at 0.012 µM; in assay [3] it was 0.11 µM.

Consider `O=C(O)c1ccc(-c2ccnc(Nc3cccc(Cl)c3)n2)cc1`, for which the IC50 in assay [1] amounted to 0.042 µM. The inhibition in assay [2] is 0%.

Turning to `CNC(=O)c1ccc(-c2ccnc(Nc3ccccc3)n2)cc1`, the IC50 in assay [1] was more than 20 µM.

For `COC(=O)c1ccc(-c2ccnc(Nc3ccnc(N[C@@H](C)c4ccccc4)c3)n2)cc1`, the IC50 in assay [1] was 1.69 µM.

Turning to `C[C@H](Nc1cc(Nc2nccc(-c3cccc(-c4ccccc4)c3)n2)ccn1)c1ccccc1`, the IC50 in assay [1] worked out at 3.14 µM.

As to `CNC(=O)c1ccc(-c2ccnc(Nc3ccnc(N[C@@H](C)c4ccccc4)c3)n2)cc1`, in assay [1], the IC50 is 0.72 µM.

With `O=C(O)c1ccc(-c2ccnc(Nc3ccncc3)n2)cc1`, in assay [1], the IC50 is 0.39 µM.

In the case of `C[C@H](Nc1cc(Nc2nccc(-c3ccc(C(=O)O)cc3)n2)ccn1)c1ccccc1`, the IC50 in assay [1] came to 0.21 µM.

Take `C[C@H](Nc1cc(Nc2nccc(-c3ccc(C(=O)NO)cc3)n2)ccn1)c1ccccc1`: the concentration for half-maximal inhibition (IC50) in assay [1] was 0.17 µM.

In the case of `C[C@H](Nc1cc(Nc2nccc(-c3ccc(CC(=O)O)cc3)n2)ccn1)c1ccccc1`, the IC50 in assay [1] was determined as 3.42 µM.

As to `O=C(O)Cc1ccc(-c2ccnc(Nc3ccccc3)n2)cc1`, the IC50 in assay [1] is more than 20 µM.

As to `Nc1cccc(-c2ccnc(Nc3cccc(Cl)c3)n2)c1`, the 50% inhibitory concentration (IC50) in assay [1] stood at 0.66 µM.

Regarding `Clc1cccc(Nc2nccc(-c3cccc(N4CCOCC4)c3)n2)c1`, in assay [1], the IC50 came to 0.24 µM.

For the molecule `COC(=O)c1ccc(-c2ccnc(Nc3ccccc3)n2)cc1`, the IC50 in assay [1] was more than 20 µM. Moreover, the inhibition in assay [2] was determined as 0%.

As to `C[C@H](Nc1cc(Nc2nccc(-c3ccc(-c4nnn[nH]4)cc3)n2)ccn1)c1ccccc1`, the IC50 in assay [1] was 2.26 µM.

For the molecule `C[C@H](Nc1cc(Nc2nccc(-c3ccc(Cl)cc3)n2)ccn1)c1ccccc1`, the IC50 in assay [1] was 2.87 µM.

For the molecule `O=C(NO)c1ccc(-c2ccnc(Nc3ccccc3)n2)cc1`, the IC50 in assay [1] came to 0.29 µM. Further, the inhibition in assay [2] was 90%.

Turning to `c1ccc(Nc2nccc(-c3ccc(-c4nnn[nH]4)cc3)n2)cc1`, the IC50 in assay [1] is 0.77 µM. Also, the inhibition in assay [2] was determined as 0%.

For `Clc1cccc(Nc2nccc(-c3cccc(N4CCCCC4)c3)n2)c1`, the IC50 in assay [1] amounted to 0.93 µM.

`C[C@H](Nc1cc(Nc2nccc(-c3cccc(F)c3)n2)ccn1)c1ccccc1`: in assay [1], the IC50 is 1.28 µM.

Regarding `Clc1cccc(Nc2nccc(-c3cccc(N4CCNCC4)c3)n2)c1`, the 50% inhibitory concentration (IC50) was found to be 0.009 µM in assay [1] and 0.32 µM in assay [3].

With `C[C@H](Nc1cc(Nc2nccc(-c3ccc(N(C)C)cc3)n2)ccn1)c1ccccc1`, the IC50 in assay [1] stood at 2.22 µM.

Turning to `Cc1cccc(-c2ccnc(Nc3ccnc(N[C@@H](C)c4ccccc4)c3)n2)c1`, the IC50 in assay [1] was found to be 0.92 µM.

For `Nc1cc(Nc2nccc(-c3ccc(C(=O)O)cc3)n2)ccn1`, in assay [1], the IC50 was determined as 0.066 µM.
